Measured values from ChEMBL document CHEMBL4765238, “Structure-Based Discovery and Optimization of Benzo[ d]isoxazole Derivatives as Potent and Selective BET Inhibitors for Potential Treatment of Castration-Resistant Prostate Cancer (CRPC)” (J Med Chem, 2018).
Active and inactive are the calls of the source. No cut-off for these calls is given here.

Assays:
DU-145 = experiment: Antiproliferative activity against AR-negative human DU-145 cells assessed as reduction in cell viability incubated for 72 hrs by cell-titer glo assay; format: functional, cell-based; conditions: DU-145, 72 h
PC-3 = experiment: Antiproliferative activity against AR-negative human PC-3 cells assessed as reduction in cell viability incubated for 96 hrs by cell-titer glo assay; format: functional, cell-based; conditions: PC-3, 96 h
Hs-578T = experiment: Antiproliferative activity against human Hs-578T cells assessed as reduction in cell viability incubated for 72 hrs by cell-titer glo assay; format: functional, cell-based
MV4-11 = experiment: Antiproliferative activity against human MV4-11 cells assessed as reduction in cell viability incubated for 120 hrs by cell-titer glo assay; format: functional, cell-based; conditions: MV4-11, 120 h
HT-29 = experiment: Antiproliferative activity against human HT-29 cells assessed as reduction in cell viability incubated for 120 hrs by cell-titer glo assay; format: functional, cell-based; conditions: HT-29, 120 h
HeLa = experiment: Antiproliferative activity against human HeLa cells assessed as reduction in cell viability incubated for 72 hrs by cell-titer glo assay; format: functional, cell-based
A549 = experiment: Antiproliferative activity against human A549 cells assessed as reduction in cell viability incubated for 72 hrs by cell-titer glo assay; format: functional, cell-based; conditions: A549, 72 h
HFL1 = experiment: Cytotoxicity against human HFL1 cells assessed as reduction in cell viability incubated for 72 hrs by cell-titer glo assay; format: cell-based; conditions: HFL1, 72 h
LNCaP C4-2B = experiment: Inhibition of colony formation in human LNCaP C4-2B cells incubated for 14 days by crystal violet staining based assay; format: functional, cell-based; conditions: dose 0.5-2 µM, time 14.0 day
Summary of the method: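 C4-2B cells cultured with vehicle (DMSO) or compound at 0.5, 1.0 or 2.0 μM for 14 days, then colonies stained and counted against vehicle.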

LNCaP [1] = experiment: Inhibition of BET bromodomain in human LNCaP cells assessed as suppression of KLK2 mRNA expression at 5 uM incubated for 48 hrs by SYBR green dye based qRT-PCR analysis; format: cell-based
Summary of the method: (§1)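 LNCaP or VCaP cells exposed to vehicle (DMSO) or compound at 5 µM for 48 h; mRNA levels measured by qRT-PCR; mean ± s.e.m., n = 3; two-tailed Student's t-test.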

VCaP [2] = experiment: Inhibition of BET bromodomain in human VCaP cells assessed as suppression of KLK2 mRNA expression at 5 uM incubated for 48 hrs by SYBR green dye based qRT-PCR analysis; format: cell-based; summary of the method: as §1
VCaP [3] = experiment: Inhibition of BET bromodomain in human VCaP cells assessed as suppression of PSA mRNA expression at 5 uM incubated for 48 hrs by SYBR green dye based qRT-PCR analysis; format: cell-based; summary of the method: as §1
LNCaP [4] = experiment: Inhibition of BET bromodomain in human LNCaP cells assessed as suppression of TMPRSS2 mRNA expression at 5 uM incubated for 48 hrs by SYBR green dye based qRT-PCR analysis; format: cell-based; summary of the method: as §1
VCaP [5] = experiment: Inhibition of BET bromodomain in human VCaP cells assessed as suppression of TMPRSS2 mRNA expression at 5 uM incubated for 48 hrs by SYBR green dye based qRT-PCR analysis; format: cell-based; summary of the method: as §1
VCaP [6] = experiment: Inhibition of BET bromodomain in human VCaP cells assessed as suppression of Myc mRNA expression at 5 uM incubated for 48 hrs by SYBR green dye based qRT-PCR analysis; format: cell-based; summary of the method: as §1
VCaP [7] = experiment: Inhibition of BET bromodomain in human VCaP cells assessed as suppression of AR-V7 mRNA expression at 5 uM incubated for 48 hrs by SYBR green dye based qRT-PCR analysis; format: cell-based; summary of the method: as §1
22Rv1 [8] = experiment: Inhibition of BET bromodomain in human 22Rv1 cells assessed as suppression of full-length androgen receptor protein expression at 1 to 16 uM incubated for 48 hrs by western blot analysis; format: cell-based; conditions: dose 1-16 µM
22Rv1 [9] = experiment: Inhibition of BET bromodomain in human 22Rv1 cells assessed as suppression of AR-V7 protein expression at 1 to 16 uM incubated for 48 hrs by western blot analysis; format: cell-based; conditions: dose 1-16 µM
LNCaP [10] = experiment: Inhibition of BET bromodomain in human LNCaP cells transfected with Luc-tagged PSA and renilla luciferase assessed as reduction in PSA transcriptional activity measured after 24 hrs by dual luciferase reporter gene assay; format: cell-based; conditions: dose 0.4-10 µM
Summary of the method: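 LNCaP cells transfected with a PSA-luc reporter plasmid, then treated with vehicle or compound at 0.4, 2.0 or 10.0 µM; PSA transcriptional activity read by luciferase; mean ± s.e.m., n = 3; two-tailed Student's t-test.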

[11] = AUC in Sprague-Dawley rat at 2 mg/kg, iv by LC/MS analysis; format: ADME, organism-based; set-up: dose 2 mg/kg; conditions: in vivo
Summary of the method: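 Sprague-Dawley rats dosed iv at 2 mg/kg (a separate oral arm received 10 mg/kg); plasma exposure parameters derived from the concentration–time profile.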

| IC50 (DU-145) [µM] | IC50 (PC-3) [µM] | IC50 (MV4-11) [µM] | IC50 (HT-29) [µM] | IC50 (HeLa) [µM] | IC50 (A549) [µM] | AUC [11] [ng·h/mL] | Compound | IC50 (Hs-578T) [µM] | IC50 (HFL1) [µM] | inhibition (LNCaP C4-2B) | inhibition (LNCaP [1]) | inhibition (VCaP [2]) | inhibition (VCaP [3]) | inhibition (LNCaP [4]) | inhibition (VCaP [5]) | inhibition (VCaP [6]) | inhibition (VCaP [7]) | inhibition (22Rv1 [8]) | inhibition (22Rv1 [9]) | inhibition (LNCaP [10]) |
| --- | --- | --- | --- | --- | --- | --- | --- | --- | --- | --- | --- | --- | --- | --- | --- | --- | --- | --- | --- | --- |
| > 6 | > 3 | 0.4 | 0.4 | > 5 | > 5 | 1170 | COc1cc2onc(C)c2cc1NS(=O)(=O)c1cc(Br)ccc1OC | 1 | 18.2 | Dose-dependent effect | Active | Active | Active | Active | Active | Active | Active | Active | Active | Dose-dependent effect |
| > 6 | > 3 | 0.4 | 0.4 | > 5 | 2.5 | 881 | Cc1noc2ccc(-c3nc4ccc(N5CCOC[C@@H]5C)cc4n3CC3CCCCC3)cc12 | 1 | 15.9 | Dose-dependent effect | Active | Active | Active | Active | Active | Active | Active | Active | Active | Dose-dependent effect |
